According to PubChem BioAssay:
Results filed as inconclusive are left out.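 Rule for the calls, unless noted: active = inhibition over a set limit, the all-compound mean plus 3 SD, in both replicate runs; inconclusive = over that limit in just one replicate run; inactive = at or under that limit in both runs.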

Legend:
[1] = OD615 S. cerevisiae growth inhibition, permissive medium, pilot counter-assay, permissive growth control for S. cerevisiae lifespan shortening project (AID 705;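 active = growth inhibition above 25% in both replicates, a cutoff set 3 SD above the mean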); conditions: OD615, 24 h, at 10 µM, active compounds read high
In short: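 assay system = Saccharomyces cerevisiae strain carrying genetically modified DeaD replicative-lifespan system | technique = absorbance (optical density) at 615 nm | buffer or medium = permissive raffinose/galactose medium | timing = cells pre-grown 4 h, then 24 h compound exposure, 30 °C humidified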

[2] = Restrictive medium S. cerevisiae growth inhibition, OD615, pilot screen of yeast lifespan reduction project, restrictive growth control (AID 706;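 active = growth inhibition above a set limit, 3 SD over mean compound inhibition, in both replicates, cut at about 43% in these data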;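 note: modified DeaD lifespan yeast strain shifted to restrictive glucose medium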); conditions: OD615, 48 h, at 10 µM, active compounds read high
In short: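 System: modified S. cerevisiae. Buffer or medium: CSMM-D glucose medium. Incubation: 4 h pre-growth plus 48 h compound exposure, 30 °C. Detection: absorbance (optical density) measured at 615 nm.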

[3] = viability gain of MRP-1-high H69AR cells under doxorubicin, pilot screen, MRP-1 activator project, CellTiter-Glo, duplicate (AID 807;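 active = viability increase at or above a cutoff of the median across tested compounds plus 3 SD, cut at about 8.5% in these data, passing the limit was not always enough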;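 note: compound pretreatment 18-22 h then 72 h combined with doxorubicin; 0% = doxorubicin alone and 100% = vehicle without doxorubicin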); conditions: H69AR viability with doxorubicin, CellTiter-Glo luminescence; at 10 µM; active compounds read high
[4] = growth suppression of beta-catenin knockout HCT116, pilot screen, human colon tumor cells (AID 823;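 active = cell viability at or below a set limit in both duplicate runs, the limit being the all-compound median minus 4 SD, cut at about 23% in these data, passing the limit was not always enough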;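 note: 0% = wells killed by 20 µM Hyamine and 100% = untreated DMSO cell wells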); conditions: CellTiter-Glo, 60 h, at 10 µM, active compounds read low
[5] = growth suppression of PTEN-deleted HCT116, pilot screen, cell-based, HCT116 clonal line, CellTiter-Glo (AID 824;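 active = viability at or below 27.92% in each of two runs, the all-compound median minus 4 SD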;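 note: 0% = 20 µM Hyamine control and 100% = vehicle cell control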); conditions: 60 h, at 10 µM, active compounds read low
[6] = inhibitors of the yeast RAM network, pilot screen, dse1pr::URA3 reporter, 5-FOA selection (AID 869);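 note: 0% = DMSO wells with no growth and 100% = 10 µM 1-NA-PP1 with full growth; RAM network block rescues cells from 5-FOA so hits raise OD615 growth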; conditions: S. cerevisiae dse1pr::URA3 5-FOA growth, OD615, 2 d; at 10 µM; active compounds read high; strain carries analog-sensitive mutant Cbk1 kinase
[7] = RAM signaling pathway blockade in yeast – S. cerevisiae, Pdr1DBD-CYC8 efflux-inhibited sensitized strain, primary screen (AID 1298;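 active = RAM network inhibition above 8.4% in each of two replicates, 3 SD over the compound average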;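 note: 0% = DMSO untreated cells without growth and 100% = 10 µM 1-NA-PP1 full growth; higher means more yeast growth rescued from 5-FOA killing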); conditions: S. cerevisiae cbk1-as DSE1-URA3 strain, 5-FOA growth OD615, 2 d; at 50 µM; active compounds read high

O=C1CCCC2=C1C(c1cn(-c3ccccc3)nc1-c1cccs1)c1c([nH]c(=O)[nH]c1=O)N2 (stereo unspecified)
inactive: growth inhibition [1] -11.2% | growth inhibition [2] -27.7% | viability increase [3] 1.36% | viability [4] 106% | viability [5] 99.1% | inhibition [6] 0.32% | RAM network inhibition [7] 2.19%

Cc1ccc(NC(=O)CNS(=O)(=O)c2cccs2)cc1F
inactive: growth inhibition [1] -5.56% | growth inhibition [2] -17.9% | viability increase [3] 1.44% | viability [4] 100% | viability [5] 97.7% | inhibition [6] 0.01% | RAM network inhibition [7] -0.53%

Cc1ccccc1-n1nc(C(=O)O)c(C)c(C#N)c1=O
inactive: growth inhibition [1] -3.86% | growth inhibition [2] -6.29% | viability increase [3] -0.28% | viability [4] 97.8% | viability [5] 98.6% | inhibition [6] 2.41% | RAM network inhibition [7] 3.52%

CSc1ccc(Cl)c(C(=O)NCc2ccco2)c1
inactive: growth inhibition [1] -3.93% | growth inhibition [2] 8.44% | viability increase [3] -3.7% | viability [4] 85.8% | viability [5] 81.6% | inhibition [6] 2.33% | RAM network inhibition [7] 5.31%

CCCCN(C)CCNC(=O)Cn1ncc2c(=O)oc3ccc(C)cc3c21
inactive: growth inhibition [1] -3.19% | growth inhibition [2] 0.355% | viability increase [3] -2.9% | viability [4] 95.1% | viability [5] 94.2% | inhibition [6] 0.93% | RAM network inhibition [7] 3.72%

COc1ccccc1C1N(c2cc(Cl)ccc2OC)C(=O)C2CCCN21 (stereo unspecified)
inactive: growth inhibition [1] 8.71% | growth inhibition [2] 3.69% | viability increase [3] -2.83% | viability [4] 98.7% | viability [5] 96.3% | inhibition [6] 0.445% | RAM network inhibition [7] 2.33%

O=C(Cc1cc(=O)[nH]c(=O)[nH]1)NCC1CCCO1 (stereo unspecified)
inactive: growth inhibition [1] 7.33% | growth inhibition [2] -1.15% | viability increase [3] 0.94% | viability [4] 106% | viability [5] 104% | inhibition [6] 0.945% | RAM network inhibition [7] 2.29%

Cc1cccc(NC(=O)c2ccc(S(=O)(=O)N(C)C)cc2)c1
inactive: growth inhibition [1] -8.26% | growth inhibition [2] -8.44% | viability increase [3] -3.61% | viability [4] 106% | viability [5] 100% | inhibition [6] 2.24% | RAM network inhibition [7] 1.69%

CCCc1cc(C(=O)Nc2cc(OC)c(Cl)cc2OC)no1
inactive: growth inhibition [1] -4.69% | growth inhibition [2] 4.3% | viability increase [3] -4.41% | viability [4] 89.5% | viability [5] 88.8% | inhibition [6] 0.45% | RAM network inhibition [7] 7.36%

COC(=O)C1C2C=CC3(CN(c4cccc(Cl)c4)C(=O)C13)O2 (stereo unspecified)
inactive: growth inhibition [1] -11.2% | growth inhibition [2] -8.25% | viability increase [3] -1.38% | viability [4] 107% | viability [5] 99.5% | inhibition [6] 1.06% | RAM network inhibition [7] 5.74%

CCOc1ccc(N(CC(=O)NC2CCCC2)S(=O)(=O)c2c(C)noc2C)cc1
inactive: growth inhibition [1] -12.7% | growth inhibition [2] -2.85% | viability increase [3] -2.27% | viability [4] 97.4% | viability [5] 94.9% | inhibition [6] 3.61% | RAM network inhibition [7] 8.02%

Nc1cc(N)nc(SCCOc2ccccc2)n1
inactive: growth inhibition [1] -4.79% | growth inhibition [2] -0.825% | viability increase [3] 0.93% | viability [4] 106% | viability [5] 106% | inhibition [6] 2.26% | RAM network inhibition [7] 2.17%

CCCc1nc(N)c(C#N)c(-c2cccnc2)c1CC
inactive: growth inhibition [1] -6.48% | growth inhibition [2] -4.83% | viability increase [3] -4.91% | viability [4] 90.8% | viability [5] 84.7% | inhibition [6] 0.805% | RAM network inhibition [7] 3.69%

COc1ccccc1NC(=O)C1CCCN(S(=O)(=O)c2cnc[nH]2)C1 (stereo unspecified)
inactive: growth inhibition [1] 1.64% | growth inhibition [2] -3.54% | viability increase [3] -0.26% | viability [4] 97% | viability [5] 95.5% | inhibition [6] 0.53% | RAM network inhibition [7] 0.84%

O=C(CC1NC(=O)NC1=O)NC1(C(=O)NC2CCCCC2)CCCCC1 (stereo unspecified)
inactive: growth inhibition [1] -9.09% | growth inhibition [2] 5.08% | viability increase [3] 0.88% | viability [4] 99.3% | viability [5] 102% | inhibition [6] 1.18% | RAM network inhibition [7] -0.62%

COc1ccc(-n2nnc3c(=O)n(CC(=O)N4CCC(C)CC4)cnc32)cc1
inactive: growth inhibition [1] 8.16% | growth inhibition [2] 3.46% | viability increase [3] -0.52% | viability [4] 95.8% | viability [5] 92.3% | inhibition [6] 1.77% | RAM network inhibition [7] 2.64%

COC(=O)/C=C/S(=O)(=O)c1ccc(NC(C)=O)cc1
inactive: growth inhibition [1] -15.3% | growth inhibition [2] 0.685% | viability increase [3] -8.44% | viability [4] 88.3% | viability [5] 85.4% | inhibition [6] 0.565% | RAM network inhibition [7] 7.25%

Oc1c(C(c2cccs2)N2CCOCC2)sc2ncnn12 (stereo unspecified)
inactive: growth inhibition [1] 11.1% | growth inhibition [2] -3.88% | viability increase [3] 0.31% | viability [4] 105% | viability [5] 101% | inhibition [6] 0.895% | RAM network inhibition [7] 5.2%
